# Measurements taken from ChEMBL document CHEMBL1126683, “Synthesis and antitumor activity of isodoxorubicin analogues” (J Med Chem, 1993).
# Key:
# [1] = system: L1210; experiment: Growth inhibition of L1210 murine leukemia cells after 1 hr exposure in untreated control culture; assay type: functional, cell-based; details: Mus musculus, L1210, 1 h
# In short: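 L1210 cells were exposed to graded concentrations for 1 h at 37 °C, washed twice in McCoy 5A, and plated at 5×10^2 cells/plate in an agar upper layer using a modified Hamburger–Salmon method. Plates were kept 5–7 days at 37 °C in 5% CO₂, 20% O₂, 95% humidity. Colonies >60 μm were counted as % of untreated control, and IC50 was read from dose–response curves.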
# [2] = species on record: Homo sapiens; experiment: Activity against internally growing human tumor A-549 tested in subrenal capsule assay; assay type: functional
# In short: (§1)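 Human tumors were grown intrarenally in a subrenal capsule assay. Tumor area of the treated group was scored against the control group as follows: >50%, between 10% and 50%, or <10% of control.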
# [3] = system: L1210; experiment: Growth inhibition of L1210/ADM murine leukemia cells after 3 day exposure in MTT assay; details: Mus musculus, L1210, 3 day
# [4] = species on record: Homo sapiens; experiment: Activity against internally growing human tumor LXF tested in subrenal capsule assay; assay type: functional; in short: as §1
# [5] = system: HT-29; experiment: Growth inhibition of HT 29 cell line by MTT reduction for 7 days of incubation time; details: Homo sapiens, HT-29, 168 h
# [6] = system: A549; experiment: cells; details: Homo sapiens, A549, 168 h
# [7] = system: HT-29; experiment: Growth inhibition of HT 29 cell line by MTT reduction for 3 days of incubation time; assay type: functional, cell-based; details: Homo sapiens, HT-29, 72 h
# In short: (§2)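 Exponentially growing A549 or HT29 cells were seeded at 5×10^3/mL in RPMI and exposed to graded concentrations for 72 h (37 °C, 5% CO₂), in quadruplicate wells. MTT was added at 65 h, followed by a further 7–24 h incubation. Formazan was dissolved in DMSO and read at 492 nm. Results were expressed as extinction ratio to medium-only control, and IC50 was taken as 50% growth inhibition.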
# [8] = Evaluated for the degree of cross resistance as the ratio of degree of resistance of doxorubicin to degree of resistance of the compound; assay type: functional
# In short: (§3)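 Colony (stem cell) assay comparing L1210 and L1210/ADM cells under continuous exposure, with the compound mixed into the agar upper layer before plating. Cells were plated at 5×10^2 per plate and incubated 5–7 days at 37 °C. Colonies >60 μm were counted relative to untreated control, and IC50 values were taken from dose–response curves to form the resistance ratios.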
# [9] = system: A549; experiment: Growth inhibition of A 549 cell line by MTT reduction for 3 days of incubation time; assay type: functional, cell-based; details: Homo sapiens, A549, 72 h; in short: as §2
# [10] = species on record: Homo sapiens; experiment: Activity against internally growing human tumor HT-29 tested in subrenal capsule assay; assay type: functional; in short: as §1
# [11] = Evaluated for the degree of resistance as the ratio of IC50 L1210 / ADM to IC50 of L1210; assay type: functional; in short: as §3
# [12] = species on record: Homo sapiens; experiment: Activity against internally growing human tumor LXF / ADM tested in subrenal capsule assay; assay type: functional
# In short: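 Tumors were resected at about 1/3 cm, cut into pieces of about 5 mm³, and retransplanted repeatedly until sensitivity was reduced. The subline was then tested in the subrenal capsule assay, with tumor area of the treated group scored as >50%, 10–50%, or <10% of control.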
# [13] = system: L1210; experiment: Growth inhibition of L1210 murine leukemia cells after 3 day exposure in MTT reduction assay; details: Mus musculus, L1210, 3 days
# [14] = system: L1210; experiment: Percentage ratio of mean survival time of treated animals to untreated controls for L1210 mouse leukemia treated by 3.1 mg / kg dosed intravenously on 1,5,and 9 days; details: route intravenous
SMILES,IC50 [1] [µg/mL],IC50 [3] [µg/mL],IC50 [5] [µg/mL],IC50 [6] [µg/mL],IC50 [7] [µg/mL],IC50 [9] [µg/mL],IC50 [13] [µg/mL],T/C [2] [%],T/C [4] [%],Degree of cross resistance [8],T/C [10] [%],Degree of resistance [11],T/C [12] [%],T/C [14] [%]
COc1cccc2c1C(=O)c1c(O)c3c(c(O)c1C2=O)C[C@@](O)(C(=O)CO)C[C@@H]3O[C@H]1C[C@H](N)[C@H](O)[C@H](C)O1 [DOXORUBICIN],0.04,0.9,0.02,0.02,0.06,0.05,,>10,<10,100,>10,45,>10,
CC1O[C@@H](O[C@H]2C[C@](O)(CO)Cc3c(O)c4c(c(O)c32)C(=O)c2ccccc2C4=O)C[C@@H](O)[C@@H]1N1CCOCC1 (stereo partly specified),0.21,,,,0.13,0.054,0.15,,,,,,,

# The next lines start with results.
IC50 [1] [µg/mL],IC50 [3] [µg/mL],IC50 [5] [µg/mL],IC50 [6] [µg/mL],IC50 [7] [µg/mL],IC50 [9] [µg/mL],IC50 [13] [µg/mL],SMILES,T/C [2] [%],T/C [4] [%],Degree of cross resistance [8],T/C [10] [%],Degree of resistance [11],T/C [12] [%],T/C [14] [%]
0.26,,,,0.46,0.24,0.13,CC1O[C@@H](O[C@H]2C[C@](O)(CO)Cc3c(O)c4c(c(O)c32)C(=O)c2ccccc2C4=O)C[C@@H](O)[C@@H]1N=[N+]=[N-] (stereo partly specified),,,,,,,
0.022,0.1,,,0.01,0.009,0.009,CC1O[C@@H](O[C@H]2C[C@](O)(CO)Cc3c(O)c4c(c(O)c32)C(=O)c2ccccc2C4=O)C[C@@H](O)[C@@H]1N.Cl (stereo partly specified),>50,>10,24,>50,11,>50,133
0.0064,,,,0.026,0.011,0.015,CC1O[C@@H](O[C@H]2C[C@](O)(CO)Cc3c(O)c4c(c(O)c32)C(=O)c2ccccc2C4=O)C[C@@H](O)[C@@H]1NC(=O)C(F)(F)F (stereo partly specified),,,,,,,
